In the library only some 9.2% were active in any assay of this set; here they are far more common.
HCT116 PTEN-null: growth suppressors of cells with PTEN tumor suppressor deletion; HCT116 PTEN-null viability, CellTiter-Glo, 60 h; active compounds read low; 140,000 tested, 1.2% active; viability, % at 10 µM;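 active means viability at or below a set limit, 4 SD under the median of all tested compounds, cut at about 3.7% in these data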;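 further: PTEN knockout HCT116 line with beta catenin targeted HCT116 as companion control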
bCat KO growth: beta-catenin-lacking colon tumor cell growth suppression | HCT116 beta-catenin knockout viability, CellTiter-Glo, 60 h; active compounds read low | viability, % at 10 µM | 140,000 tested, 1.5% active | AID 818;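 active means viability at or under a set limit, the compound median less 4 SD, cut at about 6% in these data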
Dynein transport: dynein cargo transport inhibition | 3617.4 mouse cells, GR-EGFP nuclear translocation imaging; test concentration mostly 20 µM; stimulated with dexamethasone, 1 µM; active compounds read low | z-score, hits read low | 220,000 tested, 0.47% active | AID 1381;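 active means plate z-score of nuclear minus cytoplasmic receptor signal below a set negative limit, without overly bright fluorescence or cell loss, cut at about -3.5 in these data, passing the limit was not always enough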;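 further: z-score of nuclear minus cytoplasmic ring GR-EGFP intensity difference per well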
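Schedule: 48 h induction, then 1 h compound, then 30 min agonist, 37 °C. Buffer or medium: tetracycline-free induction medium containing charcoal-stripped FBS. Reagent: 1.0 µM final dexamethasone stimulus. Evaluation: nuclear versus cytoplasmic GR-EGFP signal, averaged per well. Signal: high-content fluorescence imaging after fixation.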
Lmaj promast: inhibitors of Leishmania major promastigote growth; Leishmania major promastigotes, resazurin fluorescence viability; inhibition, % at 10 µM; 200,000 tested, 9% active; AID 1063; in the data active means inhibition above about 50%;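 further: promastigotes grown with compound for 44 hours at 28 °C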
Autophagy HCS: modulators of autophagy. MEF GFP-LC3 puncta imaging; test concentration mostly 10 µM. calls only at 10 µM (by protocol). 190,000 tested, 0.98% active. AID 463193;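 active means percentage of spot-positive cells more than 3 SD above its plate mean, without a fluorescence outlier flag or 80% toxicity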
Numbers stand for hits; - = inactive; . = no result shown; + = active, no number.

SMILES | HCT116 PTEN-null | bCat KO growth | Dynein transport | Lmaj promast | Autophagy HCS
O=C(c1c[nH]c2ccc(S(=O)(=O)N3CCC4(CC3)OCCO4)cc2c1=O)N1CCC2(CC1)OCCO2 | . | . | - | - | -
CCOC(=O)N(CC)c1ccc(C(O)(C(=O)OC)C(F)(F)F)cc1 (stereo not drawn) | - | - | - | 91 | -
O=C(c1cccc(Cl)c1)C1CCCN(Cc2cccc3cnccc23)C1 (stereo not drawn) | . | . | - | 95 | -
COC(=O)C(O)(c1ccc(N(C)C(=O)COc2ccccc2)cc1)C(F)(F)F (stereo not drawn) | - | - | - | - | -
O=[N+]([O-])c1ccc(C2[C@H]3C(c4ccccc4)=NC4(CCCCC4)N23)cc1 (stereo partly drawn) | - | - | - | - | -
CCOC(=O)C1CCN(/C=C2\C(=O)NC(=S)N(CC)C2=O)CC1 | . | . | - | 76 | -
COc1ccc(CCNC2CCCCC2)cc1 | . | . | - | - | -
CCn1c(O)c(/C=N/NC(=O)c2ccncc2)c(=O)[nH]c1=S | - | - | - | 99 | -
CCCC(C)C1(CC)C(=O)NC(=Nc2ccc(OC)cc2)NC1=O (stereo not drawn) | - | - | - | - | -
CCN1CCN(C(c2cccs2)C(C)NC(=O)Oc2ccccc2)CC1 (stereo not drawn) | . | . | - | - | -
CCOc1ccc(C(=O)OC2CC3CCC(C2)N3C)cc1 (stereo not drawn) | . | . | - | 72 | -
CCOC(=O)C1CCN(/C=C2/C(=O)NC(=O)N(c3cccc(C)c3C)C2=O)CC1 | . | . | - | 54 | -
CNC(=S)N1CCn2cccc2C1c1cccnc1 (stereo not drawn) | . | . | - | 68 | -
[N-]=[N+]=CC(=O)OC[C@H](N)C(=O)O | - | - | - | - | -
CN1CCN(CCC(C#N)(c2ccccc2)c2ccccc2)CC1 | - | - | - | 79 | -
O=c1[nH]c(=O)n(C2CCCCCC2)c(O)c1C=NCCCN1CCOCC1 | - | - | - | 89 | -
COC(=O)C[C@]1(C(=O)OC)CN(C#N)N(c2ccc(Cl)cc2)C12c1ccccc1-c1ccccc12 | 1.2 | 0.4 | -4.4 | 100 | -
CCC(C)n1c(O)c(/C=N/N2CCOCC2)c(=O)[nH]c1=S (stereo not drawn) | - | - | - | 55 | -
O=[N+]([O-])/C=C1\NCCN1Cc1ccc(Cl)nc1 | - | - | - | - | -
Cc1ccc(CN2C(=O)NC(=O)C3(Cc4c(nc5ccccn5c4=O)N4CCCCCC43)C2=O)cc1 (stereo not drawn) | - | - | - | 85 | -
COCCNC(=O)c1c(N)n(Cc2ccco2)c2nc3ccccc3nc12 | - | - | - | 55 | -
CCC(C)n1c(O)c(/C=N/Nc2ccccc2)c(=O)[nH]c1=S (stereo not drawn) | - | - | - | 81 | -
CCOc1cccc(=NC2CCCCC2)c2c(C)n(C)c(C)c12 | . | . | - | . | .
CCC(C)OC(=O)c1c(N)n(Cc2cccs2)c2nc3ccccc3nc12 (stereo not drawn) | - | - | - | 91 | -
CCCCN(Cc1ccccc1)C1CCN(CCc2ccccc2)CC1 | - | - | - | 91 | -
SMILES | HCT116 PTEN-null | bCat KO growth | Dynein transport | Lmaj promast | Autophagy HCS
COc1ccc(CNC(=O)/C=C/c2ccc3[nH]cc(CCN(C)C)c3c2)cc1 | . | . | - | . | .
CN1CCN(S(=O)(=O)c2cnc(Cl)c(Br)c2)CC1 | - | - | - | - | -
CCCCC(=O)N/N=C/c1c(O)n(C2CC2)c(=S)[nH]c1=O | - | - | - | 98 | -
CC(C)CCNC(=O)c1cc(C(=O)c2cc(Br)ccc2O)cn(CCC(C)C)c1=O | . | . | - | 83 | -
C/C(=N\N(C)c1ccccc1)c1c(O)[nH]c(=O)[nH]c1=O | . | . | - | . | .
CCn1c(C)c(C(=O)O)c2cc(OC)ccc21 | - | - | - | - | -
CCCCNC(=S)N1CCn2cccc2C1c1cccnc1 (stereo not drawn) | . | . | - | 92 | -
CCC12CN3CC(CC)(CN(C1)C3c1cccnc1)C2=O (stereo not drawn) | - | - | - | - | -
COC(=O)CCCCC1SCC(NC(=O)c2ccccc2)C1Cl (stereo not drawn) | . | . | - | - | -
O=P(CN1CCN(c2ccccc2)CC1)(N1CCCCC1)N1CCCCC1 | - | - | - | - | -
CNC(=S)NC1CC2CCCC(C1)N2CC(C)C (stereo not drawn) | - | - | - | - | -
COC(=O)c1ccc(CN2CCN(Cc3ccccc3)CC2)cc1 | - | - | - | 93 | -
CCCCC(=O)N/N=C/c1c(O)n(CCCC)c(=S)[nH]c1=O | . | . | - | . | .
COc1cc2c(cc1OC)CC[N+](C)=C2 | . | . | - | - | -
COc1ccc(CCC(C)NCCc2ccccc2)cc1 (stereo not drawn) | - | - | - | 89 | -
Cc1cc(NC(=O)COC(=O)c2c(C)nn(Cc3ccccc3Cl)c2C)no1 | - | - | - | - | -
CCNc1cc(N2CCNCC2)ccc1[N+](=O)[O-] | . | . | - | - | -
COc1ccc2[nH]cc(CCN(C)C)c2c1 | . | . | - | - | -
CC(C)(C)OC(=O)c1c(N)n(Cc2ccco2)c2nc3ccccc3nc12 | - | - | - | - | -
CC(C)c1ccc(N2C(=O)NC(=O)/C(=C/C=C/c3ccco3)C2=O)cc1 | - | - | - | 94 | -
CCC(C)n1c(O)c(/C=N/NC(=O)c2ccncc2)c(=O)[nH]c1=S (stereo not drawn) | - | - | - | 100 | -
c1ccc(CCN2CCC(N3CCN(c4ccccc4)CC3)CC2)cc1 | - | - | - | 95 | -
O=c1[nH]c(=S)n(C2CC2)c(O)c1/C=N/Nc1ccccc1 | - | - | - | 89 | -
O=c1c2ccccc2nc(-c2ccccc2)n1-c1ccc(O)cc1 | . | . | - | - | -
Cc1cccc(NP(=O)(Oc2ccccc2F)Oc2ccccc2F)c1C | - | - | - | 80 | -
SMILES | HCT116 PTEN-null | bCat KO growth | Dynein transport | Lmaj promast | Autophagy HCS
CCc1cc2c(N3CCN(C)CC3)ncnc2s1 | - | - | - | 73 | -
Cc1ccccc1C(O)(Cc1ccccc1)C1CN2CCC1CC2 (stereo not drawn) | 0.3 | 1.1 | - | 98 | -
Cc1c(N=Cc2c(O)n(Cc3ccco3)c(=O)[nH]c2=O)c(=O)n(-c2ccccc2)n1C | - | - | - | - | -
Cc1ccc(C(C)C)c(OCC(=O)N2CCN(Cc3nc4cc([N+](=O)[O-])ccc4n3C)CC2)c1 | - | - | - | 97 | -
Cc1cccc(N2C(=O)NC(=O)/C(=C\c3cc(C)n(-c4sc5c(c4C#N)CCCC5)c3C)C2=O)c1C | - | - | - | - | -
CCC(C)N1C(=O)/C(=C/c2ccc3c(c2)CCN3CCCCl)C(=O)NC1=S (stereo not drawn) | - | - | - | 55 | -
Cc1ccc(CN2C3CCCC2CC(NC(=S)NCc2ccccc2)C3)cc1 (stereo not drawn) | . | . | - | 92 | -
Fc1ccc(C(OCCN2CCCC2)c2ccc(F)cc2)cc1 | - | - | - | 90 | -
CN1CCN(c2ccc3nccnc3c2)CC1 | . | . | - | - | -
CCCCN1C(=O)/C(=C/C=C/c2ccco2)C(=O)NC1=S | - | - | - | - | -

Screening results as filed in PubChem BioAssay.
